Assay results reported in ChEMBL document CHEMBL1125495, “Inhibitors of human renin with C-termini derived from amides and esters of alpha-mercaptoalkanoic acids” (J Med Chem, 1992).

Experiments:
Renin = target: T1, Renin (Homo sapiens, UniProt P00797); assay: Inhibition of human plasma renin; format: cell-free
T1 sequence (P00797 whole entry): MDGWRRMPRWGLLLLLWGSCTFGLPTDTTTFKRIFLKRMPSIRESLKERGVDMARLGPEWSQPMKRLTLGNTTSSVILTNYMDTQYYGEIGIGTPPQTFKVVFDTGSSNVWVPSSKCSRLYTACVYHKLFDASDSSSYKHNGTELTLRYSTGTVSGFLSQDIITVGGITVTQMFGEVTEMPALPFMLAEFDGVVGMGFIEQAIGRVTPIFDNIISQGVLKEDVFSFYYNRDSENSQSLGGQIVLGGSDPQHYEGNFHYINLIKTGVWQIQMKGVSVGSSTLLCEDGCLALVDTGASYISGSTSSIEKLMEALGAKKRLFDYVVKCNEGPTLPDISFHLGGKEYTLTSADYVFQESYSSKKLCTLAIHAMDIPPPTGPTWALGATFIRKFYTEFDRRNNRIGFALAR

Rhesus monkey [1] = assay: In vivo effect on heart rate(peak deltaHR) in sodium deficient rhesus monkeys after iv administration (dose 0.43 mg/kg).; format: functional, Cercopithecidae
Outline: (§1)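 Conscious male and female rhesus monkeys (N = 2) with chronic arterial access ports for direct MAP and heart-rate monitoring, and venous catheters for dosing. Animals were kept on a low-sodium diet, given furosemide the evening before, and fasted 18 h before and during the study. Compound was given iv in 0.05% acetic acid/5% dextrose/H2O, 20 min after a vehicle control dose. Peak changes were averaged, and the hypotensive half-life was read from time plots.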

Renin (Homo sapiens) [2] = target: T2, Renin (Homo sapiens) (UniProt P00797); assay: In vivo inhibition of plasma renin activity in sodium deficient rhesus monkeys after iv administration (dose 0.43 mg/kg, determined at peak deltaMAP).; format: functional, organism-based; set-up: dose 0.43 mg/kg; conditions: Cercopithecidae, target entry is the homologue from another species, at 0.43 mg/kg
T2 sequence (whole entry): T1 sequence (P00797 whole entry)
Outline: (§2)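 Sodium-deficient rhesus monkeys (N = 2) were kept on a low-sodium diet, given furosemide the evening before, and fasted 18 h. Compound was given iv through a venous catheter in 0.05% acetic acid/5% dextrose/H2O, 20 min after vehicle. Blood was drawn periodically via an arterial access port for plasma renin activity. Percent inhibition was taken at peak ΔMAP.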

Rhesus monkey [3] = assay: In vivo effect on mean arterial pressure(peak deltaMAP) in sodium deficient rhesus monkeys after iv administration (dose 0.43 mg/kg).; format: functional, Cercopithecidae, Artery; outline: as §1
Rhesus monkey [4] = assay: Half life of hypotensive effect in sodium deficient rhesus monkeys after iv administration (dose 0.43 mg/kg).; format: functional, organism-based; set-up: dose 0.43 mg/kg; conditions: Cercopithecidae; outline: as §1
Renin (Homo sapiens) [5] = target: T2, Renin (Homo sapiens); assay: In vivo inhibition of plasma renin activity in sodium deficient rhesus monkeys after iv administration (dose 0.34 mg/kg, determined at peak deltaMAP).; format: functional, organism-based; set-up: dose 0.34 mg/kg; conditions: Cercopithecidae, target entry is the homologue from another species, at 0.34 mg/kg
Rhesus monkey [6] = assay: In vivo effect on mean arterial pressure(peak deltaMAP) in sodium deficient rhesus monkeys after iv administration (dose 0.34 mg/kg).; format: functional, Cercopithecidae, Artery
Rhesus monkey [7] = assay: In vivo effect on heart rate(peak deltaHR) in sodium deficient rhesus monkeys after iv administration (dose 0.34 mg/kg).; format: functional, Cercopithecidae
Rhesus monkey [8] = assay: Half life of hypotensive effect in sodium deficient rhesus monkeys after iv administration (dose 0.34 mg/kg).; format: functional, organism-based; set-up: dose 0.34 mg/kg; conditions: Cercopithecidae
Rhesus monkey [9] = assay: Half life of hypotensive effect in sodium deficient rhesus monkeys after iv administration (dose 0.31 mg/kg).; format: functional, organism-based; set-up: dose 0.31 mg/kg; conditions: Cercopithecidae; outline: as §1
Rhesus monkey [10] = assay: In vivo effect on mean arterial pressure(peak deltaMAP) in sodium deficient rhesus monkeys after iv administration (dose 0.31 mg/kg).; format: functional, Cercopithecidae, Artery; outline: as §1
Renin (Homo sapiens) [11] = target: T2, Renin (Homo sapiens); conditions: Cercopithecidae; Plasma; at 0.63 mg/kg
Rhesus monkey [12] = assay: In vivo effect on heart rate(peak deltaHR) in sodium deficient rhesus monkeys after iv administration (dose 0.31 mg/kg).; format: functional, Cercopithecidae; outline: as §1
Renin (Homo sapiens) [13] = target: T2, Renin (Homo sapiens); assay: In vivo inhibition of plasma renin activity in sodium deficient rhesus monkeys after iv administration (dose 0.63 mg/kg, determined at peak deltaMAP).; format: functional, organism-based; set-up: dose 0.63 mg/kg; conditions: Cercopithecidae; target entry is the homologue from another species; at 0.63 mg/kg; outline: as §2
Rhesus monkey [14] = assay: Half life of hypotensive effect in sodium deficient rhesus monkeys after iv administration (dose 0.63 mg/kg).; format: functional, organism-based; set-up: dose 0.63 mg/kg; conditions: Cercopithecidae; outline: as §1
Rhesus monkey [15] = assay: In vivo effect on mean arterial pressure(peak deltaMAP) in sodium deficient rhesus monkeys after iv administration (dose 0.63 mg/kg).; format: functional, Cercopithecidae, Artery; outline: as §1
Rhesus monkey [16] = assay: In vivo effect on heart rate(peak deltaHR) in sodium deficient rhesus monkeys after iv administration (dose 0.63 mg/kg).; format: functional, Cercopithecidae; outline: as §1
Rhesus monkey [17] = assay: In vivo effect on mean arterial pressure(peak deltaMAP) in sodium deficient rhesus monkeys after iv administration (dose 0.1 mg/kg).; format: functional, Cercopithecidae, Artery; outline: as §1
Renin (Homo sapiens) [18] = target: T2, Renin (Homo sapiens); assay: In vivo inhibition of plasma renin activity in sodium deficient rhesus monkeys after iv administration (dose 0.1 mg/kg, determined at peak deltaMAP).; format: functional, organism-based; set-up: dose 0.1 mg/kg; conditions: Cercopithecidae, target entry is the homologue from another species, at 0.1 mg/kg; outline: as §2
Rhesus monkey [19] = assay: Half life of hypotensive effect in sodium deficient rhesus monkeys after iv administration (dose 0.1 mg/kg).; format: functional, organism-based; set-up: dose 0.1 mg/kg; conditions: Cercopithecidae; outline: as §1
Rhesus monkey [20] = assay: In vivo effect on heart rate(peak deltaHR) in sodium deficient rhesus monkeys after iv administration (dose 0.1 mg/kg).; format: functional, Cercopithecidae; outline: as §1

CC(C)(C)OC(=O)N[C@@H](Cc1ccccc1)C(=O)N[C@@H](Cc1cnc[nH]1)C(=O)N[C@@H](CC1CCCCC1)[C@@H](O)CS(=O)(=O)CC(=O)NCCN1CCOCC1
IC50 (Renin): 9.4 nM

CC(C)(C)OC(=O)N[C@@H](Cc1ccccc1)C(=O)N[C@@H](Cc1cnc[nH]1)C(=O)N[C@@H](CC1CCCCC1)[C@@H](O)CSCC(=O)NCCN1CCOCC1
IC50 (Renin): 40 nM

CC(C)(C)OC(=O)N[C@@H](Cc1ccccc1)C(=O)N[C@@H](Cc1c[nH]cn1)C(=O)N[C@@H](CC1CCCCC1)[C@@H](O)CSCC(=O)NCCN1CCOCC1
Peak deltaHR (Rhesus monkey [1]): -26 beats min-1 | inhibition (Renin (Homo sapiens) [2]): 90% | Peak deltaMAP (Rhesus monkey [3]): -20.5 mmHg | T1/2 (Rhesus monkey [4]): < 10 min

CC(C)(C)OC(=O)N[C@@H](Cc1ccccc1)C(=O)N[C@@H](Cc1c[nH]cn1)C(=O)N[C@@H](CC1CCCCC1)[C@@H](O)CSc1nnnn1CCc1ccncc1
inhibition (Renin (Homo sapiens) [5]): 95% | Peak deltaMAP (Rhesus monkey [6]): -22 mmHg | Peak deltaHR (Rhesus monkey [7]): 1 beats min-1 | T1/2 (Rhesus monkey [8]): < 10 min

CN1CCN(C(=O)CSC[C@H](O)[C@H](CC2CCCCC2)NC(=O)[C@H](Cc2c[nH]cn2)NC(=O)[C@H](Cc2ccccc2)NC(=O)OC(C)(C)C)CC1
T1/2 (Rhesus monkey [9]): < 10 min | Peak deltaMAP (Rhesus monkey [10]): -25 mmHg | inhibition (Renin (Homo sapiens) [11]): 86% | Peak deltaHR (Rhesus monkey [12]): 4 beats min-1

CC(C)(C)OC(=O)N[C@@H](Cc1ccccc1)C(=O)N[C@@H](Cc1cnc[nH]1)C(=O)N[C@@H](CC1CCCCC1)[C@@H](O)C[S+]([O-])CC(=O)NCCN1CCOCC1 (some centres undefined)
IC50 (Renin): 19 nM

CCOC(=O)CSC[C@H](O)[C@H](CC1CCCCC1)NC(=O)[C@H](Cc1c[nH]cn1)NC(=O)[C@H](Cc1ccccc1)NC(=O)OC(C)(C)C
inhibition (Renin (Homo sapiens) [13]): 87% | T1/2 (Rhesus monkey [14]): < 10 min | Peak deltaMAP (Rhesus monkey [15]): -15 mmHg | Peak deltaHR (Rhesus monkey [16]): -23 beats min-1

CC(C)(C)OC(=O)N[C@@H](Cc1ccccc1)C(=O)N[C@@H](Cc1c[nH]cn1)C(=O)N[C@@H](CC1CCCCC1)[C@@H](O)CS(=O)(=O)CC(=O)NC1CCN(Cc2ccccc2)CC1
IC50 (Renin): 34 nM

CC(C)(C)OC(=O)N[C@@H](Cc1ccccc1)C(=O)N[C@@H](Cc1c[nH]cn1)C(=O)N[C@@H](CC1CCCCC1)[C@@H](O)CS(=O)(=O)CC(=O)NCCN1CCOCC1
Peak deltaMAP (Rhesus monkey [17]): -15 mmHg | inhibition (Renin (Homo sapiens) [18]): 88% | T1/2 (Rhesus monkey [19]): < 10 min | Peak deltaHR (Rhesus monkey [20]): -18 beats min-1
